One block for each compound: values may come before it.
Columns and labels:
[1] = organism: Homo sapiens; assay: Inhibition of human recombinant CK1d at 500 nM related to control ULK1
[2] = biological target: T1, Tyrosine-protein kinase Mer (Homo sapiens) (UniProt Q12866); assay: Inhibition of human recombinant MER at 500 nM related to control ULK1
T1 sequence (whole entry): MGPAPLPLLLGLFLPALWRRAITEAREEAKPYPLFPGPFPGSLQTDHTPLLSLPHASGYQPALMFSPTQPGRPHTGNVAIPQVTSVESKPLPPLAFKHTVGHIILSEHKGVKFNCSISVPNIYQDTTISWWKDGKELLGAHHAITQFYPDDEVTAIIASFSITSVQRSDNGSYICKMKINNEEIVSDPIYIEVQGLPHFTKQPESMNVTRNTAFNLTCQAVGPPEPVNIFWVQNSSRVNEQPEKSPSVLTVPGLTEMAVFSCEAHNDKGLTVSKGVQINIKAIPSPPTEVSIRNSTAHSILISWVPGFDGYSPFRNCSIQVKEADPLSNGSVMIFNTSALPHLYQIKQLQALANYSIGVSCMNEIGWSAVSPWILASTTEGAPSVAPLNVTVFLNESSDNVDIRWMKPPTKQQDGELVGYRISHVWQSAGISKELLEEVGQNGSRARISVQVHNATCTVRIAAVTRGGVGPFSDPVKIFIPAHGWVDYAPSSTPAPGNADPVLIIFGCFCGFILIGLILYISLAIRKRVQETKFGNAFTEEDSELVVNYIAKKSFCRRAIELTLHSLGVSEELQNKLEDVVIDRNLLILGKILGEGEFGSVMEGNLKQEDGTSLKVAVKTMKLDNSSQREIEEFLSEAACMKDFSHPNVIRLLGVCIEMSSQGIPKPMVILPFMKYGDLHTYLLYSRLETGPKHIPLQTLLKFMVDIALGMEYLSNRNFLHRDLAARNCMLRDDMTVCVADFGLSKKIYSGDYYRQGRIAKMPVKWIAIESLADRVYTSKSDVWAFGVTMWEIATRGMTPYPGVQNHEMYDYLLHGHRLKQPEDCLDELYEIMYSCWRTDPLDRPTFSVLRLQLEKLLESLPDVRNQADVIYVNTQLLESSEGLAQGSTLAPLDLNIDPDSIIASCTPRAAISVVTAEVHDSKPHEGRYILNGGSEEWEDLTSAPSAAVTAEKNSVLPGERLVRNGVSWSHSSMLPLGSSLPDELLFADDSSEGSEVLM

[3] = biological target: MAP kinase-activated protein kinase 2 (Homo sapiens) (UniProt P49137); assay: Inhibition of human recombinant MAPKAPK2 at 500 nM related to control ULK1
Sequence of MAP kinase-activated protein kinase 2 (Homo sapiens) (P49137 whole entry, looked up): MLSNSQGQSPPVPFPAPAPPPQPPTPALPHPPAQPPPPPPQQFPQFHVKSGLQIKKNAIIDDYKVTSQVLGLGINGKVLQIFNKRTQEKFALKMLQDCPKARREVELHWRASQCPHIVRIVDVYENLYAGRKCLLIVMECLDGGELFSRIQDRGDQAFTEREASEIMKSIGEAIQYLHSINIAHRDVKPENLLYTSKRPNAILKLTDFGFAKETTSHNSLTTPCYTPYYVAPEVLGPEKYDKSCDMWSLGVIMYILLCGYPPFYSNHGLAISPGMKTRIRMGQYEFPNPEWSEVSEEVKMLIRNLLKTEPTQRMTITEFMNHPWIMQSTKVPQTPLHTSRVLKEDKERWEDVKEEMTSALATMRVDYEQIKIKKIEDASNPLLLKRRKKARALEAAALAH

[4] = biological target: Ephrin type-A receptor 2 (Homo sapiens) (UniProt P29317); assay: Inhibition of human recombinant EphA2 at 500 nM in presence of ATP by radiometric assay relative to control
[5] = biological target: Casein kinase II subunit alpha' (Homo sapiens) (UniProt P19784); assay: Inhibition of human recombinant CK2a2 at 500 nM related to control ULK1
Sequence of Casein kinase II subunit alpha' (Homo sapiens) (P19784 whole entry, looked up): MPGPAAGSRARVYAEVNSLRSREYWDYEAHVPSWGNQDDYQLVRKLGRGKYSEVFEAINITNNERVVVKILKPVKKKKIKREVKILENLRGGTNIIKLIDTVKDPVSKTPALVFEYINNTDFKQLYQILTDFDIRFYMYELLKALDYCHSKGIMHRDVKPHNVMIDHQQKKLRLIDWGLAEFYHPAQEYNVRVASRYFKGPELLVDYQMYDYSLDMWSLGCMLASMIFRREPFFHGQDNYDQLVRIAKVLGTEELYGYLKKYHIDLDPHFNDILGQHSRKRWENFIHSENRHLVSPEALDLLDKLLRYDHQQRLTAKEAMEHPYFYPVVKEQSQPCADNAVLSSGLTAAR

[6] = biological target: Glycogen synthase kinase-3 beta (Homo sapiens) (UniProt P49841); assay: Inhibition of human recombinant GSK3B at 500 nM in presence of ATP by radiometric assay relative to control
Sequence of Glycogen synthase kinase-3 beta (Homo sapiens) (P49841 whole entry, looked up): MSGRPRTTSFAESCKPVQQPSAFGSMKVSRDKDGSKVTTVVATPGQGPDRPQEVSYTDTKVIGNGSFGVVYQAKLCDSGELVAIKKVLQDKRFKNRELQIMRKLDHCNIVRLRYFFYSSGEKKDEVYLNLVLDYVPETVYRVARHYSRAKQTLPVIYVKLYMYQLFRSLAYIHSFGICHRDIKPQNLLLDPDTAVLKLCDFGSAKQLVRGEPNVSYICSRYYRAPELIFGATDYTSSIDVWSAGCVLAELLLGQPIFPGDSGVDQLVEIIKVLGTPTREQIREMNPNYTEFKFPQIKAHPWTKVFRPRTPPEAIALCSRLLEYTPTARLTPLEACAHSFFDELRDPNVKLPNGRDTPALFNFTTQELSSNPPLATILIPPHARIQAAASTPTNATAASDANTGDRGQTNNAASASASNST

[7] = biological target: Serine/threonine-protein kinase PRP4 homolog (Homo sapiens) (UniProt Q13523); assay: Inhibition of human recombinant PRP4 at 500 nM related to control ULK1
Sequence of Serine/threonine-protein kinase PRP4 homolog (Homo sapiens) (Q13523 whole entry): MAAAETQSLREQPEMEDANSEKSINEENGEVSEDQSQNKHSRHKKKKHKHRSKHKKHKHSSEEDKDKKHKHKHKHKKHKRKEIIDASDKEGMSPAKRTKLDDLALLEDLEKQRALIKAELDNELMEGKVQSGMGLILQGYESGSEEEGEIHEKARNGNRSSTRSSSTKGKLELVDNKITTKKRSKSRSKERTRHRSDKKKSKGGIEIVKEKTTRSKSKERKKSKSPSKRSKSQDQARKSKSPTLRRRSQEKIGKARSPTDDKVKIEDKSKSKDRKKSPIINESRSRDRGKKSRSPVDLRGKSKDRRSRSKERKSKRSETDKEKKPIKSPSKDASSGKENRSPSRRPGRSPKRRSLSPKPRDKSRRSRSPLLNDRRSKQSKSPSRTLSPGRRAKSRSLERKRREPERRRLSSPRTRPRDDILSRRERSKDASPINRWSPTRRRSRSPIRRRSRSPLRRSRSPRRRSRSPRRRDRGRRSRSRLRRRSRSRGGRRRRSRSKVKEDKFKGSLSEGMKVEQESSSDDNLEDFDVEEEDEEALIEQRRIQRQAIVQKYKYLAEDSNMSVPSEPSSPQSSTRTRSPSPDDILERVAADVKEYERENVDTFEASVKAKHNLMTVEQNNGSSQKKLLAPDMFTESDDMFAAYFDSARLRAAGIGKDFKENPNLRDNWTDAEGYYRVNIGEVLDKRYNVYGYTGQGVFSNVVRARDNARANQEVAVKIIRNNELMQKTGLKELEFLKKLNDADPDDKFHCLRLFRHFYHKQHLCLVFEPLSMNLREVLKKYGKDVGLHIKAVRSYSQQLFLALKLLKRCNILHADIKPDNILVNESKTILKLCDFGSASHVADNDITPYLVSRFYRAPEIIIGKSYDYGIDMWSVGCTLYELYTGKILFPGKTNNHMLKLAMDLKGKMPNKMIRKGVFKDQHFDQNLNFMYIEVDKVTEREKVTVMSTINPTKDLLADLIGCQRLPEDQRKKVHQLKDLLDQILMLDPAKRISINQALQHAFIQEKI

[8] = biological target: Protein-tyrosine kinase 2-beta (Homo sapiens) (UniProt Q14289); assay: Inhibition of human recombinant PYK2 at 15 nM in presence of ATP by radiometric assay relative to control
Sequence of Protein-tyrosine kinase 2-beta (Homo sapiens) (Q14289 whole entry, looked up): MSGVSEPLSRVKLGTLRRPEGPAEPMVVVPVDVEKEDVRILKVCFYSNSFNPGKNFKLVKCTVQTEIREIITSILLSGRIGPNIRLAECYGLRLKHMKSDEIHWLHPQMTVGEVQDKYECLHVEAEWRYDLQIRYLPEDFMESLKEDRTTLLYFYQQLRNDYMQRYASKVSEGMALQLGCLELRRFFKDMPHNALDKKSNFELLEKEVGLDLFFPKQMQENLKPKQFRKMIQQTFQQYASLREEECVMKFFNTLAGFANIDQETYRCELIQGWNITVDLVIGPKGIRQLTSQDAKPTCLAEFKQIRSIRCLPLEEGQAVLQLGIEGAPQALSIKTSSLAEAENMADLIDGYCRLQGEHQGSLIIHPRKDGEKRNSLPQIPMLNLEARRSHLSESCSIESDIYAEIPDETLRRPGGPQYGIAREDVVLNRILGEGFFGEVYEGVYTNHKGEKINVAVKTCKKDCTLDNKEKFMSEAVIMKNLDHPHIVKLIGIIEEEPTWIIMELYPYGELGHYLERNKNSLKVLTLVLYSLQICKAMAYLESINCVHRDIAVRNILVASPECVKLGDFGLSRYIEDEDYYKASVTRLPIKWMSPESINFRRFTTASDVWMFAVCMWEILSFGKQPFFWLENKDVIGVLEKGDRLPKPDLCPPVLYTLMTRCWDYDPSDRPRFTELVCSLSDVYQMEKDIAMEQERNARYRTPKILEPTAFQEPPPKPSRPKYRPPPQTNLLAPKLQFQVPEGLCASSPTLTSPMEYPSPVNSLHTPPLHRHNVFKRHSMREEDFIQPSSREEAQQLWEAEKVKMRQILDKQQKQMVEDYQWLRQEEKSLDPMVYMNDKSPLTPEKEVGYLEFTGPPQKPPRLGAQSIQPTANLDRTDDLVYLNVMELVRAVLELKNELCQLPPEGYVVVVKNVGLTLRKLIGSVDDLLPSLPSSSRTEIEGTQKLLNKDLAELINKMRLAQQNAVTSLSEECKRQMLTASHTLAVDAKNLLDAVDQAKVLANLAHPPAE

[9] = biological target: Calcium/calmodulin-dependent protein kinase type 1D (Homo sapiens) (UniProt Q8IU85); assay: Inhibition of human recombinant CaMK1d at 15 nM related to control ULK1
Sequence of Calcium/calmodulin-dependent protein kinase type 1D (Homo sapiens) (Q8IU85 whole entry, looked up): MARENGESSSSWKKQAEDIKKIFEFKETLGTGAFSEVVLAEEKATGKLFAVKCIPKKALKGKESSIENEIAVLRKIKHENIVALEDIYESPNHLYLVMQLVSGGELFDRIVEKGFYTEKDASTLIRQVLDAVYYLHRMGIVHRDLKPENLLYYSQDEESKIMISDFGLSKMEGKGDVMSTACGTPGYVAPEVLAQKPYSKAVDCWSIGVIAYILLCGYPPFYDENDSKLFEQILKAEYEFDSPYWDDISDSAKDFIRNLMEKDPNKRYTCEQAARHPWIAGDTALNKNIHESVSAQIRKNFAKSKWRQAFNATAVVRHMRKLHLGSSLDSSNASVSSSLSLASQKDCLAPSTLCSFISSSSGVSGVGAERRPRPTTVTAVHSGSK

[10] = biological target: T2, Bone morphogenetic protein receptor type-2 (Homo sapiens) (UniProt Q13873); assay: Inhibition of human recombinant BMPR2 at 15 nM in presence of ATP by radiometric assay relative to control
T2 sequence (whole entry): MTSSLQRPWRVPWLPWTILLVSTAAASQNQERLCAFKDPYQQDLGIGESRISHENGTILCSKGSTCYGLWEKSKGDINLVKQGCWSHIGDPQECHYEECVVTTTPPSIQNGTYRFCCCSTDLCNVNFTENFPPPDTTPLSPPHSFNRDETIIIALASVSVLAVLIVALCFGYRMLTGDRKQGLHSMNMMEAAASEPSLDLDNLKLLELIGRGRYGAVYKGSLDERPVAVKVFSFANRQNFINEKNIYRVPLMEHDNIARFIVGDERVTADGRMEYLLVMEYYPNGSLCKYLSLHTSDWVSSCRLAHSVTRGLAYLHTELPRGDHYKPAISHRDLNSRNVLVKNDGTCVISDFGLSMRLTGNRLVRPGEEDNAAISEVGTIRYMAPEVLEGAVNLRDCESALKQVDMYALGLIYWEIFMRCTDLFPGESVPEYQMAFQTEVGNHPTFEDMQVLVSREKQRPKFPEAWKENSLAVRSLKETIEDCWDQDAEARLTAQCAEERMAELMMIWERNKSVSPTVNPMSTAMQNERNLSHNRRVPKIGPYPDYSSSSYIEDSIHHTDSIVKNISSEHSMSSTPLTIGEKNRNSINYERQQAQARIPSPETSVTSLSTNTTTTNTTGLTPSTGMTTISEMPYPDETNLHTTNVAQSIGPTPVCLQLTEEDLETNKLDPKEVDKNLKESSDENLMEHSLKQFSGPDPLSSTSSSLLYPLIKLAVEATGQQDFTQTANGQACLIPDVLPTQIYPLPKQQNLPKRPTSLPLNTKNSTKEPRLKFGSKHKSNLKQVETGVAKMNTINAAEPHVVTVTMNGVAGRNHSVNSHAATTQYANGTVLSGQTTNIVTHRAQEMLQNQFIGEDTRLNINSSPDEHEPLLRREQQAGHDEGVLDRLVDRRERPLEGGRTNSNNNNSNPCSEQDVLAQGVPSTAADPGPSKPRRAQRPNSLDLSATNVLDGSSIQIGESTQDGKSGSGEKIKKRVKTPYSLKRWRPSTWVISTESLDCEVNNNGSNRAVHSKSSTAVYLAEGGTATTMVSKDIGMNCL
Outline: (§1)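 Part of a radiometric in vitro activity panel of 327 recombinant human kinases. Each kinase was tested in duplicate at one inhibitor concentration. Activity remaining was expressed as a percentage of the vehicle control, and percent inhibition was taken as 100 minus that value.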

[11] = biological target: Tyrosine-protein kinase Blk (Homo sapiens) (UniProt P51451); assay: Inhibition of human recombinant BLK at 40 nM in presence of ATP by radiometric assay relative to control; outline: as §1
Sequence of Tyrosine-protein kinase Blk (Homo sapiens) (P51451 2-505 limits assumed): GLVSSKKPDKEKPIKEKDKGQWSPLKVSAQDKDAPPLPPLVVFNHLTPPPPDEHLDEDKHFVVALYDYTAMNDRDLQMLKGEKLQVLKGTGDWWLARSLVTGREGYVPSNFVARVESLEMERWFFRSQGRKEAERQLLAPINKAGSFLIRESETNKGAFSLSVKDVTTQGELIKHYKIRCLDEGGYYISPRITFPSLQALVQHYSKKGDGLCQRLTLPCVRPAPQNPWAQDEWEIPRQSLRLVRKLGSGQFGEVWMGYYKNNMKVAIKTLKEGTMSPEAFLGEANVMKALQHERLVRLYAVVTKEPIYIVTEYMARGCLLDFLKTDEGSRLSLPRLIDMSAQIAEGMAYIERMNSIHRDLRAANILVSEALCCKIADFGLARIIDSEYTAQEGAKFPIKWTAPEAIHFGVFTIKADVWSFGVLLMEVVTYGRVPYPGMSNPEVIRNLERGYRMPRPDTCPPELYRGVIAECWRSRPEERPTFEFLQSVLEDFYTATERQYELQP

[12] = biological target: Calcium/calmodulin-dependent protein kinase type 1 (Homo sapiens) (UniProt Q14012); assay: Inhibition of human recombinant CaMK1a at 40 nM related to control ULK1
Sequence of Calcium/calmodulin-dependent protein kinase type 1 (Homo sapiens) (Q14012 whole entry, looked up): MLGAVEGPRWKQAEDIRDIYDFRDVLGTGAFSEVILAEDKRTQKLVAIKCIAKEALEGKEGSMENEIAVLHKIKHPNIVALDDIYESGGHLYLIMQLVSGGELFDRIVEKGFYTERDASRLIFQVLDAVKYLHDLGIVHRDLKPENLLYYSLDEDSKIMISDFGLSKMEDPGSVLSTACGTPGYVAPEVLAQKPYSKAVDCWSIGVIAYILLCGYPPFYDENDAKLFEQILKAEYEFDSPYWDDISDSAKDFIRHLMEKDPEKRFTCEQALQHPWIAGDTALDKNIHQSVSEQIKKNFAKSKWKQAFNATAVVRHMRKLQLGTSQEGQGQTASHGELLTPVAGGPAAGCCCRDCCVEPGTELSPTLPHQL

[13] = biological target: Tyrosine-protein kinase HCK (Homo sapiens) (UniProt P08631); assay: Inhibition of human recombinant HCK at 40 nM related to control ULK1
Sequence of Tyrosine-protein kinase HCK (Homo sapiens) (P08631 2-526 limits assumed): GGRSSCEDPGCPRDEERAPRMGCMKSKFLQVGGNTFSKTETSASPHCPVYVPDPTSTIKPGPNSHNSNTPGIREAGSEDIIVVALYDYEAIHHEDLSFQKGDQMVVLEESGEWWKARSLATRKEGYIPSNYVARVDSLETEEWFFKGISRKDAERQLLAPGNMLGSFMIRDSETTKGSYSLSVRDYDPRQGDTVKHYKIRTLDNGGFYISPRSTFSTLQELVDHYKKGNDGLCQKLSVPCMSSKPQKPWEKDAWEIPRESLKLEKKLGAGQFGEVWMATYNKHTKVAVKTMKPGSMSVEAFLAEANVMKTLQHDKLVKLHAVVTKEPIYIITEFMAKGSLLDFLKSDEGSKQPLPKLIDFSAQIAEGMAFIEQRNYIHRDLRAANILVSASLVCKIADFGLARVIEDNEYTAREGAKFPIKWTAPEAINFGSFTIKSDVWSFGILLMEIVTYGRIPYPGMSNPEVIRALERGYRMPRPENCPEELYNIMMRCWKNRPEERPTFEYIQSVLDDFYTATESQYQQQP

fold change (FC) [1]: 0.14
fold change (FC) [2]: 0.12
fold change (FC) [3]: 0
inhibition [4]: 2%
fold change (FC) [5]: 0.07
inhibition [6]: 0%
fold change (FC) [7]: 0.03
SMILES: CNC(=O)c1ccccc1Oc1nc(Nc2cc(OC)c(OC)c(OC)c2)ncc1Br

inhibition [8]: 0%
fold change (FC) [9]: 0
inhibition [10]: 5%
SMILES: CC(C)[C@H](NC(=O)c1cc(-c2cnn3cc(-c4ccc(OCCN5CCCCC5)cc4)cnc23)cs1)C(F)(F)F

inhibition [11]: 17%
fold change (FC) [12]: 0
fold change (FC) [13]: 0
SMILES: O=C(N[C@@H](C1CC1)C(F)(F)F)c1cc(-c2cnn3cc(-c4ccc(F)cc4)cnc23)cs1

From ChEMBL document CHEMBL5653631, “A Potent and Selective ULK1 Inhibitor Suppresses Autophagy and Sensitizes Cancer Cells to Nutrient Stress” (iScience, 2018)
